Screening results deposited in PubChem BioAssay by Johns Hopkins Ion Channel Center.
Kir21 inh – Kir2.1 (mouse) channel inhibition; AID 1672; B-score at 10 µM; 0.85% of 310,000 active; HEK293-Kir2.1, FluxOR thallium flux fluorescence; active compounds read low; P35561;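 active = fluorescence ratio B-score at or below minus 3 SD of library scores, with starting-brightness B-score within 2 SD, cut at about -4.2 in these data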;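 also: channel flux triggered by added potassium and thallium sulfate stimulus; B-score of peak minus minimum fluorescence over baseline after thallium stimulus; more negative B-score means stronger Kir2.1 block with less thallium influx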
KCNQ1 pot – potentiates or activates the human KCNQ1 potassium channel; B-score at 10 µM; P51787; CHO-K1 KCNQ1, thallium flux FluxOR fluorescence; active compounds read high; AID 2648; 0.35% of 310,000 active;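 active = fluorescence ratio B-score, a plate-corrected score, at least three library SD, with initial intensity B-score within 5 SD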
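Test system: CHO-K1 cells stably expressing KCNQ1 / Medium: assay buffer / Also added: depolarizing K+/Tl+ stimulus, K2SO4 and Tl2SO4 each 12.5 mM in 5x stock / Incubation: 90 min dye loading and 20 min compound exposure, both at room temperature / Signal: thallium influx via FluxOR fluorescence, kinetic imaging / Evaluation: B score of baseline-normalized fluorescence ratio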
KCNQ1 block – human KCNQ1 channel inhibition; B-score at 10 µM; 1.3% of 310,000 active; P51787; AID 2642; CHO-K1 KCNQ1, FluxOR thallium flux fluorescence; active compounds read high;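 active = compounds whose thallium flux B-score, printed positive for inhibition, exceeds three library SD while starting fluorescence stays within three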;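 also: channel opened by potassium depolarization with thallium stimulus after 20 min compound exposure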
hERG protect – shields human hERG channel from block by proarrhythmic agents; CHO-hERG, FluxOR thallium flux, dofetilide IC70 present; activation (rescue from dofetilide block), less the hit threshold, % at 10 µM; 0.51% of 310,000 active; AID 1511;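 active = activation above the mean of controls blocked by dofetilide plus 5 SD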;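 also: thallium influx through hERG after potassium depolarization seen as dye fluorescence rise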
KCNK9 inh – inhibitors of human KCNK9 two-pore domain potassium channel. HEK293 KCNK9, FluxOR thallium flux fluorescence; active compounds read low. B-score at 10 µM. 1.2% of 310,000 active;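 active = ratio B-score over 3 SD below the library mean, with starting fluorescence within 5 SD of its mean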;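 also: negative B-score means less thallium flux so channel inhibition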
KCNK3 inh – human KCNK3 channel inhibition, primary screen; AID 602410; O14649; 0.84% of 340,000 active; B-score at 10 µM; CHO-KCNK3 thallium flux, FluxOR fluorescence; active compounds read low;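 active = B-score under library mean minus 4 SD, starting fluorescence ratio at most library mean plus 5 SD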;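 also: more negative B-score means stronger inhibition of thallium flux through KCNK3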
Target sequence (O14649 whole entry, looked up): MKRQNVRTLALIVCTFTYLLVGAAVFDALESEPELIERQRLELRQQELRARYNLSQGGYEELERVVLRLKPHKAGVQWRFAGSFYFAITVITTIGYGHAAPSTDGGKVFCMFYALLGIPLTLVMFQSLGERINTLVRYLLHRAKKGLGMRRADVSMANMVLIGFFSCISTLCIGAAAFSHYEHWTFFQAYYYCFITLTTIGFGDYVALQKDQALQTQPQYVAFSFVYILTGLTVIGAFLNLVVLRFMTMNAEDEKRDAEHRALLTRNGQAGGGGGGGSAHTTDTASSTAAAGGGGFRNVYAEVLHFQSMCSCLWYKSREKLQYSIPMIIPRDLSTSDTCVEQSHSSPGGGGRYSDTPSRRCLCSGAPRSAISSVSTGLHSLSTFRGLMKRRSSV
Active calls of the source: *. Hits are enriched below; roughly 3.8% of the tested compounds scored in any of these assays.

Results for CCOC(=O)C1=CN(CC)S(=O)(=O)NC1c1ccc(C(F)(F)F)cc1 (stereo not given) ?
KCNK3 inh: inactive

How did CC12CC(O)C3C(CCC4=CC(=O)CCC43C)C1CCC2=CCO (stereo not given) do in these assays?
KCNK3 inh: inactive

What do the screens show for `c1ccc(Nc2nc(N3CCCCC3)nc(N3CCCCC3)n2)cc1`?
Kir21 inh: -1.7; KCNQ1 pot: inactive; KCNQ1 block: 9*; hERG protect: -14; KCNK9 inh: inactive; KCNK3 inh: inactive

Results for CCOC(=O)C(C)Sc1nc(-c2ccccc2)nc2ccccc12 (stereo not given) ?
Kir21 inh: 1.2; KCNQ1 pot: inactive; KCNQ1 block: inactive; hERG protect: -16; KCNK9 inh: -7.6*; KCNK3 inh: inactive

What do the screens show for `CC(=O)c1ccc(N2CCN(C(=O)/C=C/c3ccc(S(=O)(=O)NCc4ccco4)cc3)CC2)cc1`?
Kir21 inh: 0.05; KCNQ1 pot: inactive; KCNQ1 block: inactive; hERG protect: 4.9*; KCNK9 inh: inactive; KCNK3 inh: inactive

How did COc1ccccc1NS(=O)(=O)NC(=O)c1c(C)[nH]c2ccccc12 do in these assays?
Kir21 inh: 1.1; KCNQ1 pot: inactive; KCNQ1 block: inactive; hERG protect: -6; KCNK9 inh: inactive; KCNK3 inh: inactive

Results for Cc1ccc(S(=O)(=O)c2nc(-c3cccs3)oc2N2CCC(C(N)=O)CC2)cc1 ?
KCNK3 inh: inactive

Results for O=[N+]([O-])c1ccccc1OCCNCc1ccccc1 ?
Kir21 inh: -1.8; KCNQ1 pot: inactive; KCNQ1 block: inactive; hERG protect: 7.2*; KCNK9 inh: inactive; KCNK3 inh: inactive

How did CCC1CCCCN1C(=O)c1ccc(OC)c(OC2CCN(C(C)C)CC2)c1 (stereo not given) do in these assays?
Kir21 inh: 0.38; KCNQ1 pot: inactive; KCNQ1 block: inactive; hERG protect: -2; KCNK9 inh: inactive; KCNK3 inh: inactive

What do the screens show for `CCOC(=O)c1c(CSc2ccccc2)n(C)c2ccc(O)c(CN3CCOCC3)c12`?
Kir21 inh: -5.4*; KCNQ1 pot: inactive; KCNQ1 block: inactive; hERG protect: -28; KCNK9 inh: inactive; KCNK3 inh: inactive

How did FC(F)Sc1nc(-c2ccccc2)c(-c2ccccc2)n1C(F)F do in these assays?
Kir21 inh: -1.2; KCNQ1 pot: inactive; KCNQ1 block: 9*; hERG protect: -8; KCNK9 inh: inactive; KCNK3 inh: inactive

Results for COc1ccc(S(=O)(=O)Nc2c(NC3CCCCC3)c3ccccc3oc2=O)cc1 ?
Kir21 inh: -0.78; KCNQ1 pot: inactive; KCNQ1 block: inactive; hERG protect: -6; KCNK9 inh: inactive; KCNK3 inh: inactive

What do the screens show for `COc1cccc(C2(O)CCN(C(=O)C3CCC3)CC2)c1`?
Kir21 inh: 0.02; KCNQ1 pot: inactive; KCNQ1 block: inactive; hERG protect: 4.8*; KCNK9 inh: inactive; KCNK3 inh: inactive

What do the screens show for `CNC(=O)NCC12CC3CC(CC(C3)C1)C2`?
Kir21 inh: -1.9; KCNQ1 pot: inactive; KCNQ1 block: inactive; hERG protect: 5.1*; KCNK9 inh: inactive; KCNK3 inh: inactive

How did COc1ccccc1OS(=O)(=O)c1ccc(NC(C)=O)cc1 do in these assays?
Kir21 inh: 0.41; KCNQ1 pot: inactive; KCNQ1 block: inactive; hERG protect: -3; KCNK9 inh: inactive; KCNK3 inh: inactive

How did COc1ccccc1CN(C)CC(=O)Nc1cccc2ccccc12 do in these assays?
Kir21 inh: -2.2; KCNQ1 pot: inactive; KCNQ1 block: inactive; hERG protect: -14; KCNK9 inh: inactive; KCNK3 inh: inactive

How did CC(C)C[C@@H](CSc1ccccc1)N1CCN(CC(C)C)CCC1=O do in these assays?
Kir21 inh: 1.1; KCNQ1 pot: inactive; KCNQ1 block: inactive; hERG protect: 0; KCNK9 inh: inactive; KCNK3 inh: inactive

Results for O=C(Nc1ccccc1N1CCCCC1)c1ccc(Cl)cc1 ?
Kir21 inh: 0.02; KCNQ1 pot: inactive; KCNQ1 block: inactive; hERG protect: -7; KCNK9 inh: -6.7*; KCNK3 inh: inactive

How did CC(C)(C)NC(=O)CN(Cc1cccs1)C(=O)CN1C(=O)C(=O)c2ccccc21 do in these assays?
Kir21 inh: 0.22; KCNQ1 pot: inactive; KCNQ1 block: inactive; hERG protect: -9; KCNK9 inh: inactive; KCNK3 inh: inactive
